Measured values published in ChEMBL document CHEMBL4038284, “Synthesis of novel quinoline-based 4,5-dihydro-1H-pyrazoles as potential anticancer, antifungal, antibacterial and antiprotozoal agents” (Eur J Med Chem, 2017).
Converted amounts (≈) assume the structure as drawn. The source made the active and inactive calls. The rule behind the calls is not given here.

What was measured:
Klebsiella pneumoniae [1] = assay: Antibacterial activity against ESBL positive Klebsiella pneumoniae ATCC 700603 after 24 hrs by resazurin dye based microdilution assay; type: functional; conditions: Klebsiella pneumoniae, 700603, 24 h
Outline: (§1)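 MIC taken as the lowest concentration giving visible inhibition and/or by resazurin (1 mg/mL). Gentamicin was the control. Run in duplicate, repeated at least three times.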

Klebsiella pneumoniae [2] = assay: Antibacterial activity against carbapenemase positive Klebsiella pneumoniae BAA 1705 after 24 hrs by resazurin dye based microdilution assay; type: functional; conditions: BAA 1705, 24 h; outline: as §1
CCRF-CEM = assay: Growth inhibition of human CCRF-CEM cells at 10 uM incubated for 48 hrs by sulforhodamine B assay; type: functional, cell-based
Outline: (§2)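 NCI 60-cell-line screen at a single 10 µM dose. Cells in RPMI-1640 with 5% FBS and 2 mM L-glutamine, pre-incubated 24 h, then treated for 48 h at 37 °C. TCA fixation, sulforhodamine B staining, absorbance at 515 nm. Percentage growth calculated against time-zero and untreated controls.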

HL-60(TB) = assay: Growth inhibition of human HL-60(TB) cells at 10 uM incubated for 48 hrs by sulforhodamine B assay; type: functional, cell-based
Outline: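 NCI 60-line single-dose screen at 10 μM, 48 h. Cells in RPMI-1640 with 5% FBS and 2 mM L-glutamine at 37 °C, 5% CO2. Growth measured by TCA fixation and SRB staining (515 nm), relative to time-zero and untreated control wells.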

EKVX = assay: Growth inhibition of human EKVX cells at 10 uM incubated for 48 hrs by sulforhodamine B assay; type: functional, cell-based; outline: as §2
NCI-H226 = assay: Growth inhibition of human NCI-H226 cells at 10 uM incubated for 48 hrs by sulforhodamine B assay; type: functional, cell-based
Outline: (§3)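 NCI 60-line panel, single 10 μM dose. Cells were grown in RPMI-1640 with 5% FBS and 2 mM L-glutamine and pre-incubated 24 h before compound addition (DMSO stock). Exposure was 48 h at 37 °C, 5% CO2. Cells were fixed with cold TCA (10% final), stained with 0.4% SRB, bound dye dissolved in 10 mM Tris base, A515 read. Growth was taken relative to time-zero and untreated control plates.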

HCT-15 = assay: Growth inhibition of human HCT15 cells at 10 uM incubated for 48 hrs by sulforhodamine B assay; type: functional, cell-based; outline: as §2
KM12 = assay: Growth inhibition of human KM12 cells at 10 uM incubated for 48 hrs by sulforhodamine B assay; type: functional, cell-based; outline: as §3
SF-539 = assay: Growth inhibition of human SF539 cells at 10 uM incubated for 48 hrs by sulforhodamine B assay; type: functional, cell-based; outline: as §3
LOX IMVI = assay: Growth inhibition of human LOXIMVI cells at 10 uM incubated for 48 hrs by sulforhodamine B assay; type: functional, cell-based; outline: as §3
Malme-3M = assay: Growth inhibition of human MALME-3M cells at 10 uM incubated for 48 hrs by sulforhodamine B assay; type: functional, cell-based; outline: as §3
UACC-257 = assay: Growth inhibition of human UACC257 cells at 10 uM incubated for 48 hrs by sulforhodamine B assay; type: functional, cell-based
Outline: (§4)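 NCI-60 single-dose screen at 10 µM for 48 h. Cells were grown in RPMI-1640 with 5% FBS and 2 mM L-glutamine and preincubated 24 h before compound. Time-zero plates were TCA-fixed at compound addition. After exposure, cells were TCA-fixed, stained with SRB and read at 515 nm. Percentage growth was calculated against time-zero and untreated-control absorbances.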

NCI/ADR-RES = assay: Growth inhibition of human NCI/ADR-RES cells at 10 uM incubated for 48 hrs by sulforhodamine B assay; type: functional, cell-based; outline: as §3
786-0 = assay: Growth inhibition of human 786-0 cells at 10 uM incubated for 48 hrs by sulforhodamine B assay; type: functional, cell-based; outline: as §2
ACHN = assay: Growth inhibition of human ACHN cells at 10 uM incubated for 48 hrs by sulforhodamine B assay; type: functional, cell-based; outline: as §2
CAKI-1 = assay: Growth inhibition of human Caki1 cells at 10 uM incubated for 48 hrs by sulforhodamine B assay; type: functional, cell-based; outline: as §2
SN12C = assay: Growth inhibition of human SN12C cells at 10 uM incubated for 48 hrs by sulforhodamine B assay; type: functional, cell-based; outline: as §4
Hs-578T = assay: Growth inhibition of human Hs578T cells at 10 uM incubated for 48 hrs by sulforhodamine B assay; type: functional, cell-based; outline: as §3
Candida albicans [3] = assay: Growth inhibition of Candida albicans ATCC 10231 at 31.25 ug/ml incubated for 48 hrs under dark condition by broth microdilution method relative to control; type: functional; conditions: ATCC 10231, 48 h, read-out: GI
Outline: (§5)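 CLSI M27-A3 broth microdilution in RPMI-1640, DMSO ≤1%. Inoculum 1-5 × 10^3 CFU/mL. Incubated 48 h at 30 °C, dark. % inhibition = 100 − (OD405 test − sterility control)/(OD405 growth control − sterility control), with growth and sterility control wells. Triplicate.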

Candida albicans [4] = assay: Growth inhibition of Candida albicans ATCC 10231 at 3.4 ug/ml incubated for 48 hrs under dark condition by broth microdilution method relative to control; type: functional; conditions: ATCC 10231, 48 h, read-out: GI
Cryptococcus neoformans [5] = assay: Growth inhibition of Cryptococcus neoformans ATCC 32264 at 250 ug/ml incubated for 48 hrs under dark condition by broth microdilution method relative to control; type: functional; conditions: ATCC 32264, 48 h, read-out: GI; outline: as §5
Cryptococcus neoformans [6] = assay: Growth inhibition of Cryptococcus neoformans ATCC 32264 at 125 ug/ml incubated for 48 hrs under dark condition by broth microdilution method relative to control; type: functional; conditions: ATCC 32264, 48 h, read-out: GI; outline: as §5
Cryptococcus neoformans [7] = assay: Growth inhibition of Cryptococcus neoformans ATCC 32264 at 62.5 ug/ml incubated for 48 hrs under dark condition by broth microdilution method relative to control; type: functional; conditions: ATCC 32264, 48 h, read-out: GI; outline: as §5
Cryptococcus neoformans [8] = assay: Growth inhibition of Cryptococcus neoformans ATCC 32264 at 7.8 ug/ml incubated for 48 hrs under dark condition by broth microdilution method relative to control; type: functional; conditions: ATCC 32264, 48 h, read-out: GI; outline: as §5
Staphylococcus aureus [9] = assay: Antibacterial activity against methicillin-resistant Staphylococcus aureus ATCC 43300 after 24 hrs by resazurin dye based microdilution assay; type: functional; conditions: ATCC 43300, 24 h
Outline: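 Broth microdilution in Mueller Hinton broth, inoculum 5 × 10^5 – 8 × 10^5. Compound stocks diluted in MHB with 5% DMSO and 0.1% Tween 80. Incubation 24 h at 35-37 °C. MIC is the lowest concentration with visible growth inhibition and/or by resazurin (1 mg/mL) read-out. Gentamicin as control. Run in duplicate, replicated at least three times.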

Staphylococcus aureus [10] = assay: Antibacterial activity against vancomycin-intermediate Staphylococcus aureus after 24 hrs by resazurin dye based microdilution assay; type: functional; outline: as §1
Pseudomonas aeruginosa = assay: Antibacterial activity against Pseudomonas aeruginosa ATCC 27853 after 24 hrs by resazurin dye based microdilution assay; type: functional; conditions: ATCC 27853, 24 h; outline: as §1
Plasmodium falciparum = assay: Antiplasmodial activity against chloroquine-sensitive Plasmodium falciparum 3D7 assessed as reduction in parasitic LDH activity after 48 hrs by Malstat reagent based […] method; type: functional; conditions: 3D7, 48 h
Outline: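 Unsynchronized P. falciparum 3D7 at 0.5% parasitemia and 1% hematocrit in RPMI with 3% Albumax II. Exposed to 100, 25, 6.25 and 1.56 µg/mL for 48 h at 37 °C under 90% N2/5% CO2/5% O2. After three freeze-thaw cycles, LDH measured with Malstat and NBT/PES, 1 h in the dark, read at 650 nm. IC50 by Probit; triplicate, ≥2 experiments.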

Row | Compound | MIC (Klebsiella pneumoniae [1]) | MIC (Klebsiella pneumoniae [2]) | growth inhibition (GI) (CCRF-CEM) | growth inhibition (GI) (HL-60(TB)) | growth inhibition (GI) (EKVX) | growth inhibition (GI) (NCI-H226) | growth inhibition (GI) (HCT-15) | growth inhibition (GI) (KM12) | growth inhibition (GI) (SF-539) | growth inhibition (GI) (LOX IMVI) | inhibition of growth at 31.25 µg/mL (Candida albicans [3]) | inhibition of growth at 3.4 µg/mL (Candida albicans [4]) | inhibition of growth at 250 µg/mL (Cryptococcus neoformans [5]) | inhibition of growth at 125 µg/mL (Cryptococcus neoformans [6]) | inhibition of growth at 62.5 µg/mL (Cryptococcus neoformans [7]) | inhibition of growth at 7.8 µg/mL (Cryptococcus neoformans [8]) | MIC (Staphylococcus aureus [9]) | MIC (Staphylococcus aureus [10]) | MIC (Pseudomonas aeruginosa) | EC50 (Plasmodium falciparum) | other results
1 | COc1ccc(C2=NN(c3ccccc3)C(c3cccc(Nc4ccnc5cc(Cl)ccc45)c3)C2)cc1 (stereo not drawn) | > 1000 µg/mL | > 1000 µg/mL | inactive | inactive | inactive | inactive | inactive | inactive | inactive | inactive | 13.4% | 0.38% | 32.2% | 16.9% | 10.6% | 4.41% | > 1000 µg/mL | > 1000 µg/mL | > 1000 µg/mL | 13.7 µg/mL (≈ 27 µM) | growth inhibition (GI) (Malme-3M): inactive; growth inhibition (GI) (UACC-257): inactive; growth inhibition (GI) (NCI/ADR-RES): inactive; growth inhibition (GI) (786-0): inactive; growth inhibition (GI) (ACHN): inactive; growth inhibition (GI) (CAKI-1): inactive; growth inhibition (GI) (SN12C): inactive; growth inhibition (GI) (Hs-578T): inactive
2 | COc1cc(C(=O)/C=C/c2cccc(Nc3ccnc4cc(Cl)ccc34)c2)cc(OC)c1OC | > 1000 µg/mL | > 1000 µg/mL | Active | Active | Active | Active | Active | Active | Active | Active | 6.92% | 1.24% | 7.12% | 6.74% | 6.09% | 0% | > 1000 µg/mL | > 1000 µg/mL | > 1000 µg/mL | 14.1 µg/mL (≈ 29.7 µM) | growth inhibition (GI) (Malme-3M): Active; growth inhibition (GI) (UACC-257): Active; growth inhibition (GI) (NCI/ADR-RES): Active; growth inhibition (GI) (786-0): Active; growth inhibition (GI) (ACHN): Active; growth inhibition (GI) (SN12C): Active; growth inhibition (GI) (Hs-578T): Active
3 | O=CN1N=C(c2ccc(Cl)cc2)CC1c1cccc(Nc2ccnc3cc(Cl)ccc23)c1 (stereo not drawn) | > 1000 µg/mL | > 1000 µg/mL | Active | Active | Active | Active | Active | Active | Active | Active | 24.5% | 9.81% | 79.9% | 75.7% | 59.7% | 39.5% | > 1000 µg/mL | > 1000 µg/mL | > 1000 µg/mL | 24.7 µg/mL (≈ 53.6 µM) | growth inhibition (GI) (Malme-3M): Active; growth inhibition (GI) (UACC-257): Active; growth inhibition (GI) (NCI/ADR-RES): Active; growth inhibition (GI) (786-0): Active; growth inhibition (GI) (ACHN): Active; growth inhibition (GI) (SN12C): Active; growth inhibition (GI) (Hs-578T): Active
4 | COc1ccc(C2=NN(C=O)C(c3cccc(Nc4ccnc5cc(Cl)ccc45)c3)C2)cc1 (stereo not drawn) | > 1000 µg/mL | > 1000 µg/mL | Active | Active | Active | Active | Active | Active | Active | Active | 14.7% | 3.51% | 55.4% | 52.5% | 43.5% | 13.4% | > 1000 µg/mL | > 1000 µg/mL | > 1000 µg/mL | 16.1 µg/mL (≈ 35.3 µM) | growth inhibition (GI) (Malme-3M): Active; growth inhibition (GI) (UACC-257): Active; growth inhibition (GI) (NCI/ADR-RES): Active; growth inhibition (GI) (786-0): Active; growth inhibition (GI) (ACHN): Active; growth inhibition (GI) (SN12C): Active; growth inhibition (GI) (Hs-578T): Active
5 | O=Cc1cccc(Nc2ccnc3cc(Cl)ccc23)c1 | > 1000 µg/mL | 250 µg/mL (≈ 884 µM) | – | – | – | – | – | – | – | – | 10.6% | 1.33% | 100% | 38.5% | 19.6% | 5.93% | 500 µg/mL (≈ 1770 µM) | 125 µg/mL (≈ 442 µM) | > 1000 µg/mL | 14.2 µg/mL (≈ 50.1 µM) | –
6 | COc1ccc(C(=O)/C=C/c2cccc(Nc3ccnc4cc(Cl)ccc34)c2)cc1 | > 1000 µg/mL | > 1000 µg/mL | Active | Active | Active | Active | Active | Active | Active | Active | 26.9% | 5.88% | 46.1% | 34.4% | 13.9% | 2.47% | > 1000 µg/mL | > 1000 µg/mL | > 1000 µg/mL | 10.5 µg/mL (≈ 25.4 µM) | growth inhibition (GI) (Malme-3M): Active; growth inhibition (GI) (UACC-257): Active; growth inhibition (GI) (NCI/ADR-RES): Active; growth inhibition (GI) (786-0): Active; growth inhibition (GI) (ACHN): Active; growth inhibition (GI) (SN12C): Active; growth inhibition (GI) (Hs-578T): Active
